The text below walks through data of ChEMBL document CHEMBL1151695, “Design, synthesis and preliminary pharmacological evaluation of new analogues of DM232 (unifiram) and DM235 (sunifiram) as cognition modulators” (Bioorg Med Chem, 2008).

Data set [1] is filed under the species Mus musculus. Put plainly: Toxicity in mouse assessed as motor coordination after 45 mins by rotarod test. The class given is organism-based. The note with it: in vivo, 0.75 h. The procedure, abridged:
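Rota-rod: rod 30 cm long, 15 cm above the base, split into five sections, rotating at 16 rpm. Falls counted over 30 s. Mice with fewer than 3 or more than 6 falls in the pretest were rejected. Performance measured at pretest and 15, 30 and 45 min after test start. Compared with saline-treated mice.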
Background: In the rotarod test animals must keep their balance on a rotating rod.

Data set [2] relates to Mus musculus. Description: Antiamnesic activity in mouse assessed as reversal of scopolamine-induced memory loss at 10 mg/kg, ip treated 20 mins before training session by passive avoidance test. It counts as functional, organism-based. On the set-up: dose 10 mg/kg. The procedure, abridged:
(§1)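 Step-through passive avoidance in mice: lit and dark compartments joined by a guillotine door. Entering the dark side drops the mouse 40 cm into 10 °C water, a non-painful punishment. Mice not entering within 60 s at training were excluded. Compound given ip at 1:10 dilution steps […], 20 min before training. Vehicle was saline or saline/DMSO 4:1. Scopolamine 1.5 mg/kg ip immediately after punishment. Retention tested next day. MED is the lowest dose reversing amnesia.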

For data set [3], the species on record is Mus musculus. Description: Toxicity in mouse assessed as spontaneous motility and inspection activity after 5 mins by hole board test. It counts as organism-based. The note with it: in vivo. The procedure, abridged: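 Hole-board: 40 cm square plane with 16 holes of 3 cm, arranged 4×4. Each mouse placed centrally and free to move for […]. Photocells counted locomotion (spontaneous motility) and hole exploration, both as counts in 5 min. Compared with saline-treated mice.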

The test system of data set [4] is Mus musculus. Description: Antiamnesic activity in ip dosed mouse assessed as reversal of scopolamine-induced memory loss treated 20 mins before training session by passive avoidance test. The note with it: read-out: MED. It counts as functional. The procedure, abridged: as §1
The test system of data set [5] is Mus musculus. Description: Antiamnesic activity in scopolamine-induced mouse assessed as latency time to enter dark room in training session at 1.0 mg/kg, ip treated 20 mins before training session by passive avoidance test. It counts as functional. The note with it: route intraperitoneal. The procedure, abridged: as §1
In data set [6] the test system is Mus musculus. Description: Effect on passive avoidance in mouse assessed as latency time to enter dark room in retention session at 10 mg/kg, ip treated 20 mins before training session. The conditions noted are these: route intraperitoneal. It counts as functional. The procedure, abridged: (§2)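 Same step-through passive avoidance without scopolamine. Punishment is a 40 cm fall into 10 °C water on entering the dark room. Mice not entering within 60 s at training were excluded. Compound given ip at 1:10 dilution steps, 20 min before training, in saline or saline/DMSO 4:1. Controls received an extra saline injection right after training. Latency to enter the dark room recorded at training and at next-day retention.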

The species entered for data set [7] is Mus musculus. Put plainly: Effect on passive avoidance in mouse treated 20 mins before training session. It counts as functional. The note with it: read-out: MED. The procedure, abridged: as §2
For data set [8], the system named is Mus musculus. Description: Effect on passive avoidance in mouse assessed as latency time to enter dark room in training session at 10 mg/kg, ip treated 20 mins before training session. It counts as functional. The conditions noted are these: route intraperitoneal. The procedure, abridged: as §2
The subject of data set [9] is Mus musculus. Description: Antiamnesic activity in scopolamine-induced mouse assessed as latency time to enter dark room in retention session at 1.0 mg/kg, ip treated 20 mins before training session by passive avoidance test. The conditions noted are these: route intraperitoneal. The class given is functional. The procedure, abridged:
as §1

The structures appear in SMILES notation. Activity calls are given as the source filed them. The calls are words filed in the database; no cut-off is given here.

Regarding `CCC(=O)N[C@H]1CC[C@H](NC(=O)CC)CC1`, the Activity result in data set [1] and in data set [3] was “Non-toxic” in each case. Moreover, the result in [2] was inactive.
Regarding `CCC(=O)N[C@H]1CC[C@H](NC(=O)c2ccccc2)CC1`, the Activity entry in data set [1] and in [3] was “Non-toxic” in each case. Besides, the outcome in data set [2] was inactive.
As to `CC(=O)N[C@H]1CC[C@@H](NS(=O)(=O)c2ccc(F)cc2)CC1`, the minimal effective dose in data set [4] was determined as 1 mg/kg; in data set [7], 10 mg/kg. Moreover, the Activity is 19.1 s in data set [5]; 156.6 s in data set [6]; “Non-toxic” in data set [1]; “Non-toxic” in [3]; 32 s in data set [8]; 104.5 s in data set [9].
As for `CC(=O)Nc1ccc(NC(=O)c2ccccc2)cc1`, the Activity entry in data set [1] and in [3] was “Non-toxic” throughout. Besides, the result in data set [2] was inactive.
In the case of `O=C(N[C@H]1CC[C@H](NS(=O)(=O)c2ccc(F)cc2)CC1)c1ccccc1`, the Activity result in [1] and in [3] was “Non-toxic” in each case. Besides, in data set [2], the result was inactive.
For the compound `CC(C)S(=O)(=O)Nc1ccc(NS(=O)(=O)c2ccc(F)cc2)cc1`, the minimal effective dose in data set [4] amounted to 1 mg/kg; in [7] it was 10 mg/kg. Also, the Activity in data set [5] is given as 19.1 s; in data set [6] it was 125.2 s; in [1] it was “Non-toxic”; in data set [3], “Non-toxic”; in [8], 21.1 s; in data set [9], 76.3 s.
Regarding `CCC(=O)Nc1ccc(NS(=O)(=O)C(C)C)cc1`, the Activity entry in data set [1] and in [3] was “Non-toxic” each time. Also, the result in [2] was inactive.
Take `CC(=O)Nc1ccc(NS(=O)(=O)c2ccc(F)cc2)cc1`: the Activity entry in data set [1] and in [3] was “Non-toxic” each time. Moreover, the result in data set [2] was inactive.
As for `O=C(Nc1ccc(NS(=O)(=O)c2ccc(F)cc2)cc1)c1ccccc1`, the Activity result in data set [1] and in [3] was “Non-toxic” each time. Further, the result in data set [2] was inactive.
`CC(C)S(=O)(=O)N[C@H]1CC[C@H](NC(=O)c2ccccc2)CC1`: the Activity entry in data set [1] and in data set [3] was “Non-toxic” in each case. The result in data set [2] was inactive.
As for `CC(=O)Nc1ccc(NS(=O)(=O)C(C)C)cc1`, the Activity result in data set [1] and in data set [3] was “Non-toxic” throughout. Moreover, the outcome in data set [2] was inactive.
Turning to `CC(C)S(=O)(=O)N1CCN2C(=O)c3ccccc3C2C1` (stereo not given), the minimal effective dose in [4] is 1 mg/kg. Also, the Activity in data set [5] was 16.3 s; in data set [1] it was “Non-toxic”; in data set [3] it was “Non-toxic”; in data set [9] it was 85.5 s.
For `CCC(=O)Nc1ccc(NS(=O)(=O)c2ccc(F)cc2)cc1`, the Activity result in [1] and in [3] was “Non-toxic” each time. Further, the result in data set [2] was inactive.
On to `CCC(=O)N1CCN2C(=O)c3ccccc3C2C1` (stereo not given), for which the Activity entry in data set [1] and in data set [3] was “Non-toxic” each time. Besides, the result in [2] was inactive.
`CC(C)S(=O)(=O)N1CCN2C(=O)CCC2C1` (stereo not given): the Activity is given as 61.5 s in data set [6], “Non-toxic” in data set [1], “Non-toxic” in data set [3] and 13.6 s in [8]. Besides, the minimal effective dose in data set [7] is 10 mg/kg.
For `CC(=O)N[C@H]1CC[C@H](NC(=O)c2ccccc2)CC1`, the Activity result in data set [1] and in [3] was “Non-toxic” in each case. Further, the outcome in [2] was inactive.
Regarding `CC(=O)N1CCN2C(=O)c3ccccc3C2C1` (stereo not given), the Activity result in [1] and in data set [3] was “Non-toxic” throughout. Also, the result in [2] was inactive.
